For one series, the system named is A549. In words: Cytotoxicity against human A549 cells after 96 hrs by MTT assay. The class given is functional, cell-based. The settings on record: A549, 96 h. An outline of the steps: (§1)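 Cells kept in RPMI 1640 with 10% FBS, penicillin and streptomycin, at 37 °C in 5% CO2. Seeded at 1.5 × 10^3 cells per well and left 24 h. Compounds added in DMSO, five concentrations over a final 0.01-10 […], each in three parallel wells, for 96 h. MTT (0.2%) added for 4 h, formazan dissolved in DMSO, read at 570 nm. IC50 taken from dose-response curves as 50% loss of optical density versus DMSO control.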
A general note: Tetrazolium assays rely on reduction of a dye to a coloured formazan, in cell work by metabolically active cells.

In a further series the test system is A2780. The series is described as follows: Cytotoxicity against human A2780 cells after 96 hrs by MTT assay. In kind it is functional, cell-based. The settings on record: A2780, 96 h. The method, boiled down:
as §1

The next series has as its system BGC-823. The series is described as follows: Cytotoxicity against human BGC823 cells after 96 hrs by MTT assay. The note with it: BGC-823, 96 h. In kind it is functional, cell-based. An outline of the steps:
as §1

The test system of the next series is HCT-8. In words: Cytotoxicity against human HCT8 cells after 96 hrs by MTT assay. In kind it is functional, cell-based. The note with it: HCT-8, 96 h. The method, boiled down: as §1
A short description of series [1]: Toxicity in rabbit erythrocytes assessed as hemolytic activity. The class given is cell-based, Oryctolagus cuniculus, Erythrocyte. An outline of the steps: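 Rabbit erythrocytes prepared by the Chinese Pharmacopoeia method. Compounds tested at 0.01, 0.05, 0.1, 0.5, 2.5, 10 and 100 µM using a procedure adapted from the literature. Result given as HC50.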
For the next series, the system named is Bel-7402. In words: Cytotoxicity against human Bel7402 cells after 96 hrs by MTT assay. In kind it is functional, cell-based. The note with it: Bel-7402, 96 h. The method, boiled down: as §1

In ChEMBL document CHEMBL1151833, “Cytotoxic oleanane triterpene saponins from Albizia chinensis” (J Nat Prod, 2009) one finds IC50 and HC50 data, which are given here for five compounds.

Each structure is given as a SMILES string. pIC50: −log10 of the molar value.

For `C=C[C@](C)(CC/C=C(\CO)C(=O)O[C@H]1[C@H](O[C@](C)(C=C)CC/C=C(\C)C(=O)O[C@H]2[C@H](O)[C@@H](O)[C@H](O[C@](C)(C=C)CC/C=C(\CO)C(=O)O[C@H]3C[C@]4(C(=O)O[C@@H]5O[C@H](CO)[C@@H](O)[C@H](O)[C@H]5O[C@@H]5O[C@@H](C)[C@H](O[C@@H]6O[C@@H](CO)[C@H](O)[C@H]6O)[C@@H](O[C@@H]6O[C@H](CO)[C@@H](O)[C@H](O)[C@H]6O)[C@H]5O)[C@H](O)C[C@]5(C)C(=CC[C@@H]6[C@@]7(C)CC[C@H](O[C@@H]8O[C@H](CO[C@@H]9O[C@H](C)[C@H](O)[C@H](O)[C@H]9O[C@@H]9OC[C@@H](O)[C@H](O)[C@H]9O)[C@@H](O)[C@H](O)[C@H]8O)C(C)(C)[C@@H]7CC[C@]65C)[C@@H]4CC3(C)C)O[C@@H]2C)O[C@H](C)[C@@H](O)[C@@H]1O)O[C@@H]1O[C@H](C)[C@@H](O)[C@H](O)[C@H]1O` [ALBIZOSIDE A], the pIC50 (in general, −log10 of the IC50, conventionally taken in molar units) with A549 was 5.72; with A2780 it was 5.89; in the series with BGC-823 it was 5.80; in the series on HCT-8 it was 5.25; in the series on Bel-7402 it was 5.59. Also, the HC50 (in general, the concentration giving 50% haemolysis) in series [1] turned out to be 400 nM.
Take `C=C[C@](C)(CC/C=C(\CO)C(=O)O[C@H]1[C@H](O[C@](C)(C=C)CC/C=C(\C)C(=O)O[C@H]2[C@H](O)[C@@H](O)[C@H](O[C@](C)(C=C)CC/C=C(\CO)C(=O)O[C@H]3C[C@]4(C(=O)O[C@@H]5O[C@H](CO)[C@@H](O)[C@H](O)[C@H]5O[C@@H]5O[C@@H](C)[C@H](O[C@@H]6O[C@@H](CO)[C@H](O)[C@H]6O)[C@@H](O[C@@H]6O[C@H](CO)[C@@H](O)[C@H](O)[C@H]6O)[C@H]5O)[C@H](O)C[C@]5(C)C(=CC[C@@H]6[C@@]7(C)CC[C@H](O[C@@H]8O[C@H](CO[C@@H]9O[C@H](C)[C@H](O)[C@H](O)[C@H]9O[C@@H]9OC[C@@H](O)[C@H](O)[C@H]9O)[C@@H](O)[C@H](O)[C@H]8O[C@@H]8O[C@H](CO)[C@@H](O)[C@H](O)[C@H]8O)C(C)(C)[C@@H]7CC[C@]65C)[C@@H]4CC3(C)C)O[C@@H]2C)O[C@H](C)[C@@H](O)[C@@H]1O)O[C@@H]1O[C@H](C)[C@@H](O)[C@H](O)[C@H]1O` [ALBIZOSIDE B]: the pIC50 is 6.52 in the series with A549; 5.92 in the series with A2780; 5.42 in the series with BGC-823; 5.89 with HCT-8; 5.89 in the series on Bel-7402. Further, in series [1], the HC50 turned out to be 700 nM.
For the compound `C=C[C@](C)(CC/C=C(\C)C(=O)O[C@H]1[C@H](O)[C@@H](O)[C@H](O[C@](C)(C=C)CC/C=C(\CO)C(=O)O[C@H]2C[C@]3(C(=O)O[C@@H]4O[C@H](CO)[C@@H](O)[C@H](O)[C@H]4O[C@@H]4O[C@@H](C)[C@H](O[C@@H]5O[C@@H](CO)[C@H](O)[C@H]5O)[C@@H](O[C@@H]5O[C@H](CO)[C@@H](O)[C@H](O)[C@H]5O)[C@H]4O)[C@H](O)C[C@]4(C)C(=CC[C@@H]5[C@@]6(C)CC[C@H](O[C@@H]7O[C@H](CO[C@@H]8OC[C@H](O)[C@H](O)[C@H]8O[C@@H]8OC[C@@H](O)[C@H](O)[C@H]8O)[C@@H](O)[C@H](O)[C@H]7O[C@@H]7O[C@H](CO)[C@@H](O)[C@H](O)[C@H]7O)C(C)(C)[C@@H]6CC[C@]54C)[C@@H]3CC2(C)C)O[C@@H]1C)O[C@@H]1O[C@H](C)[C@@H](O)[C@H](O)[C@H]1O` [ALBIZOSIDE C], the pIC50 is 8.00 with A549; 6.52 in the series on A2780; 5.77 in the series with BGC-823; 6.40 in the series with HCT-8; 6.40 in the series on Bel-7402. Also, the HC50 in series [1] is 700 nM.
In the series on A2780, `CC[C@@]1(O)C(=O)OCc2c1cc1n(c2=O)Cc2cc3ccccc3nc2-1` [CAMPTOTHECIN] had a pIC50 of 6.52.
For the compound `C=C[C@](C)(CC/C=C(\CO)C(=O)O[C@H]1C[C@]2(C(=O)O[C@@H]3O[C@H](CO)[C@@H](O)[C@H](O)[C@H]3O[C@@H]3O[C@@H](C)[C@H](O[C@@H]4O[C@@H](CO)[C@H](O)[C@H]4O)[C@@H](O[C@@H]4O[C@H](CO)[C@@H](O)[C@H](O)[C@H]4O)[C@H]3O)[C@H](O)C[C@]3(C)C(=CC[C@@H]4[C@@]5(C)CC[C@H](O[C@@H]6O[C@H](CO[C@@H]7O[C@H](C)[C@H](O)[C@H](O)[C@H]7O[C@@H]7OC[C@@H](O)[C@H](O)[C@H]7O)[C@@H](O)[C@H](O)[C@H]6O)C(C)(C)[C@@H]5CC[C@]43C)[C@@H]2CC1(C)C)O[C@@H]1O[C@H](C)[C@@H](O)[C@H](O)[C@H]1O` [PROSAPOGENIN 10], the pIC50 with A549, in the series on A2780, with BGC-823, with HCT-8 and in the series on Bel-7402 was < 5.00 each time. Further, in series [1], the HC50 was 128000 nM.
